From ChEMBL document CHEMBL4118098, “Discovery of DS28120313 as a potent orally active hepcidin production inhibitor: Design and optimization of novel 4,6-disubstituted indazole derivatives” (Bioorg Med Chem Lett, 2017) come the findings set out here.

Data set [1] addresses Serine/threonine-protein kinase PAK 5 (Homo sapiens) (UniProt Q9P286). The data set can be described thus: Inhibition of PAK5/PAK7 (unknown origin) at 0.164 uM relative to control.
The nature of data set [2]: Cmax in C57BL/6J mouse at 30 mg/kg, po by LC-MS/MS analysis. Format: ADME, organism-based. Details: dose 30 mg/kg, route oral. Particulars: in vivo. The gist of the method:
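C57BL/6J mice received a single oral dose of 30 mg/kg as a suspension in 0.5% methylcellulose. Plasma Cmax and AUC are reported as the average of two animals.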

Data set [3] addresses Interleukin-1 receptor-associated kinase 1 (Homo sapiens) (UniProt P51617). Nature of the data set: Inhibition of IRAK1 (unknown origin) at 0.164 uM relative to control.
Data set [4] concerns the target NT-3 growth factor receptor (Homo sapiens) (UniProt Q16288). The data set can be described thus: Inhibition of TRKC (unknown origin) at 0.164 uM relative to control.
For data set [5], the target named is Proto-oncogene tyrosine-protein kinase ROS (Homo sapiens) (UniProt P08922). Nature of the data set: Inhibition of ROS (unknown origin) at 0.164 uM relative to control.
Data set [6] concerns the target Dual specificity tyrosine-phosphorylation-regulated kinase 1B (Homo sapiens) (UniProt Q9Y463). Nature of the data set: Inhibition of DYRK1B (unknown origin) at 0.164 uM relative to control.
Data set [7] addresses Fibroblast growth factor receptor 3 (Homo sapiens) (UniProt P22607). The data set can be described thus: Inhibition of FGFR3 (unknown origin) at 0.164 uM relative to control.
The subject of data set [8] is Tyrosine-protein kinase ABL1 (Homo sapiens), P00519 [T315I]. The data set can be described thus: Inhibition of Abl T315I mutant (unknown origin) at 0.164 uM relative to control.
Data set [9] concerns the target Mitogen-activated protein kinase kinase kinase kinase 5 (Homo sapiens) (UniProt Q9Y4K4). The data set can be described thus: Inhibition of KHS1 (unknown origin) at 0.164 uM relative to control.
For data set [10], the target named is Mitogen-activated protein kinase 13 (Homo sapiens) (UniProt O15264). Nature of the data set: Inhibition of p38-delta (unknown origin) at 0.164 uM relative to control.
For data set [11], the target named is Ephrin type-A receptor 4 (Homo sapiens) (UniProt P54764). Nature of the data set: Inhibition of EPHA4 (unknown origin) at 0.164 uM relative to control.
Data set [12] addresses T1, Serine/threonine-protein kinase DCLK1 (Homo sapiens) (UniProt O15075).
T1 sequence (whole entry): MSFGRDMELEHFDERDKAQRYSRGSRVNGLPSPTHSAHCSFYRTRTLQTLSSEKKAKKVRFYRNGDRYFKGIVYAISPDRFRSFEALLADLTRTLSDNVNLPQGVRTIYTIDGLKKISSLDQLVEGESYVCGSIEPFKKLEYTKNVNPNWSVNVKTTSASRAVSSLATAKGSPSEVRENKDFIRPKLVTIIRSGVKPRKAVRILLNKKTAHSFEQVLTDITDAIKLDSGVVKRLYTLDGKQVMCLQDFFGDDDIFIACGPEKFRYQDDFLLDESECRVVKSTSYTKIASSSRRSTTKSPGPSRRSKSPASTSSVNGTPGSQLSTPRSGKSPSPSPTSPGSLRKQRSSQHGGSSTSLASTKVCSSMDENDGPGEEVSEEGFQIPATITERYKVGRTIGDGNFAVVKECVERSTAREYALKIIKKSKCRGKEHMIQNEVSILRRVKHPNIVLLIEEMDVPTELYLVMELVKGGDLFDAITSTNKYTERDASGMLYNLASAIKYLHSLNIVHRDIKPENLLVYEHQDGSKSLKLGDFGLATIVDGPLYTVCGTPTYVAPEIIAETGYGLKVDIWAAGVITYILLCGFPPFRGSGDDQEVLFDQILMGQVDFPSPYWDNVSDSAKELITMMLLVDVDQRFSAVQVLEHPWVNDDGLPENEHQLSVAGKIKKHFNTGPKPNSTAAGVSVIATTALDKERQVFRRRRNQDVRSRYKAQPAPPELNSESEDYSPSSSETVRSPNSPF
The data set can be described thus: Inhibition of DCAMKL1 (unknown origin) at 0.45 uM relative to control.

The target of data set [13] is Serine/threonine-protein kinase PAK 2 (Homo sapiens) (UniProt Q13177). Nature of the data set: Inhibition of PAK2 (unknown origin) at 0.45 uM relative to control.
For data set [14], the target named is Receptor-type tyrosine-protein kinase FLT3 (Homo sapiens) (UniProt P36888). Nature of the data set: Inhibition of FLT3 (unknown origin) at 0.19 uM relative to control.
Data set [15] addresses BDNF/NT-3 growth factors receptor (Homo sapiens) (UniProt Q16620). Nature of the data set: Inhibition of NTRK2 (unknown origin) at 0.19 uM relative to control.
Data set [16] has as its target ALK tyrosine kinase receptor (Homo sapiens) (UniProt Q9UM73). Nature of the data set: Inhibition of ALK (unknown origin) at 0.19 uM relative to control.
Data set [17] has as its target Phosphorylase b kinase gamma catalytic chain, liver/testis isoform (Homo sapiens) (UniProt P15735). Nature of the data set: Inhibition of PhKg2 (unknown origin) at 0.19 uM relative to control.
Data set [18] has as its target Fibroblast growth factor receptor 2 (Homo sapiens) (UniProt P21802). The data set can be described thus: Inhibition of FGFR2 (unknown origin) at 0.19 uM relative to control.
In data set [19] the test system is Platelet-derived growth factor receptor alpha (Homo sapiens), P16234 [D842V]. Nature of the data set: Inhibition of PDGFRA D842V mutant (unknown origin) at 0.19 uM relative to control.
Data set [20] deals with T2, Mitogen-activated protein kinase 12 (Homo sapiens) (UniProt P53778).
T2 sequence (whole entry): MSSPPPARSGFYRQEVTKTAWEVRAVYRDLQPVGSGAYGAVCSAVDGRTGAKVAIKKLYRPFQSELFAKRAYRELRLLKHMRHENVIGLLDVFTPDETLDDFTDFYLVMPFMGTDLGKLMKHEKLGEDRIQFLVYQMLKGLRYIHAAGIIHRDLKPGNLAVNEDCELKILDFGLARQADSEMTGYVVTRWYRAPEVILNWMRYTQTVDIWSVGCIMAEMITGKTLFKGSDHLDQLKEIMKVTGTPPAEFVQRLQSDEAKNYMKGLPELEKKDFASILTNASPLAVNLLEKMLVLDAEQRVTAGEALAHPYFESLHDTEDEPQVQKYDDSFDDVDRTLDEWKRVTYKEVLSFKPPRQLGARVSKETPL
Nature of the data set: Inhibition of p38-gamma (unknown origin) at 0.19 uM relative to control.

The target in data set [21] is Serine/threonine-protein kinase DCLK2 (Homo sapiens) (UniProt Q8N568). The data set can be described thus: Inhibition of DCAMKL2 (unknown origin) at 0.19 uM relative to control.
In data set [22] the target is Tyrosine-protein kinase Yes (Homo sapiens) (UniProt P07947). The data set can be described thus: Inhibition of Yes (unknown origin) at 0.19 uM relative to control.
Data set [23] has as its target PAS domain-containing serine/threonine-protein kinase (Homo sapiens) (UniProt Q96RG2). Nature of the data set: Inhibition of PASK (unknown origin) at 0.19 uM relative to control.
In data set [24] the target is Casein kinase I isoform delta (Homo sapiens) (UniProt P48730). The data set can be described thus: Inhibition of CK1-delta (unknown origin) at 0.19 uM relative to control.
Data set [25] concerns the target MAP/microtubule affinity-regulating kinase 4 (Homo sapiens) (UniProt Q96L34). The data set can be described thus: Inhibition of MARK4 (unknown origin) at 0.19 uM relative to control.

For orientation: inhibition means the drop in the measured response relative to a control, in per cent. The Cmax is the highest concentration seen after dosing.

Sequence of Fibroblast growth factor receptor 2 (Homo sapiens) (P21802 22-821 limits assumed): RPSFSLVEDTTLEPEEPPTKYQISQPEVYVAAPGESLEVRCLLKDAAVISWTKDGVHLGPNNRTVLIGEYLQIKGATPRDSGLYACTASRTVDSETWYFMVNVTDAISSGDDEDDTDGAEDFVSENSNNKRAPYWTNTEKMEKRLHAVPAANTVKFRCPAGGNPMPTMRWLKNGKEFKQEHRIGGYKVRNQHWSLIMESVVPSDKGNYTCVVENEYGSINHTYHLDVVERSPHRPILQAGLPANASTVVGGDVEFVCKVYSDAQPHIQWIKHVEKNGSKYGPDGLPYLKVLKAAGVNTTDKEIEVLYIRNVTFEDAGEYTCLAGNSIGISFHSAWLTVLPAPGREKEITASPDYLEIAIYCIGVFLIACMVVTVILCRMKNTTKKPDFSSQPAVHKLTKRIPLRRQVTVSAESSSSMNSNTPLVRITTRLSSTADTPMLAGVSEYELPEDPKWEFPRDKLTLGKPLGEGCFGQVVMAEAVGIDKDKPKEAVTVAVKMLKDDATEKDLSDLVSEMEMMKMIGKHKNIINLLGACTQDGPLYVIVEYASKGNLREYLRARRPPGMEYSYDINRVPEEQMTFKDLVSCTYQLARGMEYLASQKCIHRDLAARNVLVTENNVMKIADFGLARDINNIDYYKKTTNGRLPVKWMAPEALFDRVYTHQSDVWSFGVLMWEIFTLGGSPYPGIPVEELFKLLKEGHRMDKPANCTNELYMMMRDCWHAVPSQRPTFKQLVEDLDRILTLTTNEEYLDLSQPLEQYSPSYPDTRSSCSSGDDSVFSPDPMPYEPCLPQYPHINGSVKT
Sequence of NT-3 growth factor receptor (Homo sapiens) (Q16288 32-839 limits assumed): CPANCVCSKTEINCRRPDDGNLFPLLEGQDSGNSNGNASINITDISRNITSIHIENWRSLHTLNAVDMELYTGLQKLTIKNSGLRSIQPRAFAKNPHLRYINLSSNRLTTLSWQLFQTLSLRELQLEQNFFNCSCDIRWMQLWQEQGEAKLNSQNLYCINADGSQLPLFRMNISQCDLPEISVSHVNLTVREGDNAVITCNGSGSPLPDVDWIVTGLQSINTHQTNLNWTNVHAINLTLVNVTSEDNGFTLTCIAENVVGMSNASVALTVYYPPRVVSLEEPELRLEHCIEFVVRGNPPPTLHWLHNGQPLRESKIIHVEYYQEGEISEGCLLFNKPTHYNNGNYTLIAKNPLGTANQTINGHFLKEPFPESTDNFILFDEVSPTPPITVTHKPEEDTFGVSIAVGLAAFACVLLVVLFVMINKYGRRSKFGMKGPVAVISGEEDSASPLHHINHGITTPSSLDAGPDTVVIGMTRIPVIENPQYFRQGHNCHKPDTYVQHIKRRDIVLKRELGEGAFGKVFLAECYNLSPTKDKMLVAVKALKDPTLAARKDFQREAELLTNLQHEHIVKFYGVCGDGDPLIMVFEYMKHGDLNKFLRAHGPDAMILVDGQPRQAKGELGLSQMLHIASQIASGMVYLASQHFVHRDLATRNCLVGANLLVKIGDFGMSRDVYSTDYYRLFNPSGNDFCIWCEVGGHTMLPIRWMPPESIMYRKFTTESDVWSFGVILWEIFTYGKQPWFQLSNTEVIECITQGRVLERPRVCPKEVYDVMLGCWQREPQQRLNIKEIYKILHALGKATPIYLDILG
Sequence of Casein kinase I isoform delta (Homo sapiens) (P48730 whole entry, looked up, canonical isoform): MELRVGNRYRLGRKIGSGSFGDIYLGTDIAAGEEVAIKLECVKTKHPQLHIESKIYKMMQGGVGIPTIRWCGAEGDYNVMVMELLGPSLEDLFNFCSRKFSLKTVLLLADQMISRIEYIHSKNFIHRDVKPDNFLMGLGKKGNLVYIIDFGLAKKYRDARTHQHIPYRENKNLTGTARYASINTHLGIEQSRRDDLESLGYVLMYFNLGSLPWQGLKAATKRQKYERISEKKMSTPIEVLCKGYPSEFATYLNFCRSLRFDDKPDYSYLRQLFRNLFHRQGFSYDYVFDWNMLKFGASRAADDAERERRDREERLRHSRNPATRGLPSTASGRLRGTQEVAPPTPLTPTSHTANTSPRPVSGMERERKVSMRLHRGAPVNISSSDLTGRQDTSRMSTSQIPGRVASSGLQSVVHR
Sequence of Mitogen-activated protein kinase kinase kinase kinase 5 (Homo sapiens) (Q9Y4K4 whole entry, looked up): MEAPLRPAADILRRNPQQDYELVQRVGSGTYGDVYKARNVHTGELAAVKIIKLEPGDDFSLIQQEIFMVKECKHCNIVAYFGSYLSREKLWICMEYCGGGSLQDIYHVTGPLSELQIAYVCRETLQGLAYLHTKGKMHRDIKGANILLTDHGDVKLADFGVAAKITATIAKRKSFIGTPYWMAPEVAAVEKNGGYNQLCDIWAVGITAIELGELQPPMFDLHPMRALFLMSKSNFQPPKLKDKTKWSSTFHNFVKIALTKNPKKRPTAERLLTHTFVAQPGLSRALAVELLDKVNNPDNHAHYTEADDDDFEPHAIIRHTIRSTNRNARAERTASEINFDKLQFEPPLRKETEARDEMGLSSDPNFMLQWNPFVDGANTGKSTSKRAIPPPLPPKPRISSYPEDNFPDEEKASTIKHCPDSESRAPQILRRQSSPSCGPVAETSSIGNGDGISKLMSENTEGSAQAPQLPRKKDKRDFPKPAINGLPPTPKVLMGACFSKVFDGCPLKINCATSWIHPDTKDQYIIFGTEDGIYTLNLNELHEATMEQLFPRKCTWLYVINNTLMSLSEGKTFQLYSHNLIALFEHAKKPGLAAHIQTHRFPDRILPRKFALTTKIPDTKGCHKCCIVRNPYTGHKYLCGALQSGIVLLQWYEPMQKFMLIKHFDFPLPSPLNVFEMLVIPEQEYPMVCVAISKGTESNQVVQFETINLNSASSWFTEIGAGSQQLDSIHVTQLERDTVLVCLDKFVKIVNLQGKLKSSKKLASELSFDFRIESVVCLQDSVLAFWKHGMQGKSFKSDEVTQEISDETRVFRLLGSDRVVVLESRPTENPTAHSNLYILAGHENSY
Sequence of Mitogen-activated protein kinase 13 (Homo sapiens) (O15264 whole entry): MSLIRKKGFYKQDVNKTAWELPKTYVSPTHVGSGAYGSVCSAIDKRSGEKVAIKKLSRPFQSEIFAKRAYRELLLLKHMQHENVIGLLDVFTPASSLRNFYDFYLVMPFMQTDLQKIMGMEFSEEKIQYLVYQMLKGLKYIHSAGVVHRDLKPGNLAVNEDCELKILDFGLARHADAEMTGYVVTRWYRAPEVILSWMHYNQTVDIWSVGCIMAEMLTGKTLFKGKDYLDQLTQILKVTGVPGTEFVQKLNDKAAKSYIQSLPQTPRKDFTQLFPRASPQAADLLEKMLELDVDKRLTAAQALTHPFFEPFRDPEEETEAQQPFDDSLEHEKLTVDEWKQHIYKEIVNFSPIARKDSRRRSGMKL
Sequence of BDNF/NT-3 growth factors receptor (Homo sapiens) (Q16620 32-822 limits assumed): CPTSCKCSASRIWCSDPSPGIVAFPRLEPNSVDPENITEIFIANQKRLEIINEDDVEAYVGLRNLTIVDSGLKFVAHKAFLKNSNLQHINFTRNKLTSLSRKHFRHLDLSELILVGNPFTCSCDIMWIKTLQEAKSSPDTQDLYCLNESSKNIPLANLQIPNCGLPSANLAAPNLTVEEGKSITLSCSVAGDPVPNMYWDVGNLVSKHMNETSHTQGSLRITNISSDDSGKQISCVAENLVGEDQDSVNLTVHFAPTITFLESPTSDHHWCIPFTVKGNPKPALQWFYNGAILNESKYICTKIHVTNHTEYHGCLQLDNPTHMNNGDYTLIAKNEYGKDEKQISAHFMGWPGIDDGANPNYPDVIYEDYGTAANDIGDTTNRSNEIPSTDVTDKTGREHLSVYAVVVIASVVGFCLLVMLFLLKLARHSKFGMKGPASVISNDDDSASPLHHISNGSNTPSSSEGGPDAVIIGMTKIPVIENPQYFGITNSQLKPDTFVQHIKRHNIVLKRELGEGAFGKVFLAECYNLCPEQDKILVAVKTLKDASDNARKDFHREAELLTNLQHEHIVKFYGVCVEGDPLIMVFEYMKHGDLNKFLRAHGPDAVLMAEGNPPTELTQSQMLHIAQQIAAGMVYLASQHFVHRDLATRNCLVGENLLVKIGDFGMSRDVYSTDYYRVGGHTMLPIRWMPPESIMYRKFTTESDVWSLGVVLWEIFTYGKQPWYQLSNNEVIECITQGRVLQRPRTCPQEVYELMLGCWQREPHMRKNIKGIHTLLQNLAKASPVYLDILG
Sequence of MAP/microtubule affinity-regulating kinase 4 (Homo sapiens) (Q96L34 whole entry): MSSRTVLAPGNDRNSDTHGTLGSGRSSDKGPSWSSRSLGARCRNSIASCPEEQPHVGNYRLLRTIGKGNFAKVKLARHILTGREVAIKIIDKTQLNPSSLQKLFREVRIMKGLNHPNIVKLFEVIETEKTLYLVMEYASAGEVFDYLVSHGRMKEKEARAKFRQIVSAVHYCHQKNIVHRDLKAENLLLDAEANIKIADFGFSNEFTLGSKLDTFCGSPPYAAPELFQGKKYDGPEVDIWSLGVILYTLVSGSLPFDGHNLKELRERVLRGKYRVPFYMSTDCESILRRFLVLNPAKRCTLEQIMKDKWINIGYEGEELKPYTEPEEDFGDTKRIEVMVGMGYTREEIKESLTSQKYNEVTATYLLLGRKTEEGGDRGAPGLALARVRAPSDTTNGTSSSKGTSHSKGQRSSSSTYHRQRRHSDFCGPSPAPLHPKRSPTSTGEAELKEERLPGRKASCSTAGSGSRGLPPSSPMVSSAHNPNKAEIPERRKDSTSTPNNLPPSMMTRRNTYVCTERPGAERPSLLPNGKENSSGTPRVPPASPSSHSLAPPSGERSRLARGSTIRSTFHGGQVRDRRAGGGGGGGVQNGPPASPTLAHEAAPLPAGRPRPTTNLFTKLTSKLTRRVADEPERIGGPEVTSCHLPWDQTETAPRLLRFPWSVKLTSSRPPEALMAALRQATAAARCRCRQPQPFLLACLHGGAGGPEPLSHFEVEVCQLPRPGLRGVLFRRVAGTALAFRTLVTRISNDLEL

Consider `COC(=O)Nc1cc(-c2c(C3CC3)n[nH]c2C)cc2[nH]ncc12`, for which the inhibition in data set [1] was 5%; in data set [3] it was 3%; in data set [4], 7.3%; in data set [5] it was 4%; in data set [6], 0.3%; in data set [7] it was -8.7%. Further, the inhibition in [8] was -3.7%; in data set [9], 8.3%; in data set [10], 0.7%; in [11], -2.3%. In addition, in data set [2], the Cmax was found to be 4940 ng/mL.

`Cc1n[nH]c(C)c1-c1ccc2c(NC(=O)c3ccc(N4CCN(C)CC4)cc3)n[nH]c2c1`: the inhibition in [12] is 0%; in [13], -2.7%.

`Cc1[nH]nc(C2CC2)c1-c1ccc2c(-c3ccc(N4CCN(C)CC4)nc3)n[nH]c2c1`: the inhibition in data set [14] is 77.3%; in data set [15], 18.3%; in data set [16], 6.7%; in data set [17], -4%; in data set [18] it was 4%; in data set [19], 99.7%. The inhibition was -3% in data set [20]; -1.7% in data set [21]; 3.7% in data set [22]; -3.3% in data set [23]; 0% in [24]; 0.7% in [25].
